Source: PubChem
Kir21 block – blocks the mouse Kir2.1 inward-rectifier potassium channel | B-score at 10 µM | HEK293-Kir2.1, FluxOR thallium flux fluorescence; hits give low values | 310,000 compounds, 0.85% hits;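 active = fluorescence ratio B-score at or below minus 3 SD of library scores, with starting-brightness B-score within 2 SD, cut at about -4.2 in these data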;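 also: channel flux triggered by added potassium and thallium sulfate stimulus; B-score of peak minus minimum fluorescence over baseline after thallium stimulus; more negative B-score means stronger Kir2.1 block with less thallium influx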
KCNK9 inh – inhibitors of human KCNK9 two-pore domain potassium channel; 310,000 compounds, 1.2% hits; Q9NPC2; AID 488922; B-score at 10 µM; HEK293 KCNK9, FluxOR thallium flux fluorescence; hits give low values;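 active = ratio B-score over 3 SD below the library mean, with starting fluorescence within 5 SD of its mean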;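 also: negative B-score means less thallium flux so channel inhibition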
Target sequence (Q9NPC2 whole entry, looked up, the tested form may be a part): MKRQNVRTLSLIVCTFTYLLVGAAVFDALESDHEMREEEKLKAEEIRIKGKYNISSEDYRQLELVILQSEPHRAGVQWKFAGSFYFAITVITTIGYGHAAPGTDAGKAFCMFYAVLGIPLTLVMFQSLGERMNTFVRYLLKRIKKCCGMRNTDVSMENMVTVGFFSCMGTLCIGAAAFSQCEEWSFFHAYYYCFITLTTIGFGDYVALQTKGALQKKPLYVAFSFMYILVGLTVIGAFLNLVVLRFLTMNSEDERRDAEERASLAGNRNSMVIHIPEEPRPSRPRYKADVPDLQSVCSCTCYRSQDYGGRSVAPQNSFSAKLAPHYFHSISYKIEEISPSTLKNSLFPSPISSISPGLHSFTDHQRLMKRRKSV
KCNQ1 block – human KCNQ1 channel inhibition; P51787; CHO-K1 KCNQ1, FluxOR thallium flux fluorescence; hits give high values; B-score at 10 µM; 310,000 compounds, 1.3% hits;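 active = compounds whose thallium flux B-score, printed positive for inhibition, exceeds three library SD while starting fluorescence stays within three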;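 also: channel opened by potassium depolarization with thallium stimulus after 20 min compound exposure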
KCNK3 block – human KCNK3 channel inhibition, primary screen; O14649; CHO-KCNK3 thallium flux, FluxOR fluorescence; hits give low values; B-score at 10 µM; 340,000 compounds, 0.84% hits;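 active = B-score under library mean minus 4 SD, starting fluorescence ratio at most library mean plus 5 SD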;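 also: more negative B-score means stronger inhibition of thallium flux through KCNK3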
KCNQ1 act – potentiators or activators of human KCNQ1 potassium channel | 310,000 compounds, 0.35% hits | P51787 | CHO-K1 KCNQ1, thallium flux FluxOR fluorescence; hits give high values | AID 2648 | B-score at 10 µM;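 active = fluorescence ratio B-score, a plate-corrected score, at least three library SD, with initial intensity B-score within 5 SD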
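Test system: CHO-K1 cells stably expressing KCNQ1 / Medium: assay buffer / Also added: depolarizing K+/Tl+ stimulus, K2SO4 and Tl2SO4 each 12.5 mM in 5x stock / Incubation: 90 min dye loading and 20 min compound exposure, both at room temperature / Signal: thallium influx via FluxOR fluorescence, kinetic imaging / Evaluation: B score of baseline-normalized fluorescence ratio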
hERG protect – hERG (human) protection from proarrhythmic block; 310,000 compounds, 0.51% hits; Q12809; CHO-hERG, FluxOR thallium flux, dofetilide IC70 present; AID 1511; activation (rescue from dofetilide block), less the hit threshold, % at 10 µM;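 active = activation above the mean of controls blocked by dofetilide plus 5 SD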;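 also: thallium influx through hERG after potassium depolarization seen as dye fluorescence rise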
KCNK9 block conf – human KCNK9 inhibitor confirmation; 4,900 compounds, 43% hits; shares compounds with KCNK9 inh; HEK293 KCNK9 cells, FluxOR thallium flux fluorescence; inhibition, % at 10 µM;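 active = thallium signal inhibited by more than 5 SD of the compound-free buffer control wells, on both duplicate plates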;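 also: 0% = assay buffer control wells without compound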
Kir21 sel – selectivity of KCNK9 modulators against mouse Kir2.1; 4,900 compounds, 4% hits; shares compounds with KCNK9 inh; inhibition, % at 10 µM; Kir2.1 cells, FluxOR thallium flux fluorescence;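 active = thallium signal drop more than 5 SD beyond the mean of the no-compound control wells, seen in both duplicate plates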;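 also: signal is fluorescence rise after thallium addition divided by baseline fluorescence; plate controls were assay buffer only for no effect and full block by chlorpromazine control for full effect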
HEK293 Tl ctr – non-induced cell nonspecific activity of KCNK9 modulators | shares compounds with KCNK9 inh | non-induced KCNK9-HEK293, FluxOR thallium flux | AID 492997 | inhibition, % at 10 µM | 4,900 compounds, 40% hits;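 active = thallium signal drop beyond 5 SD of the untreated control mean, on both duplicate plates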;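 also: plate controls were buffer only IC0 wells for no effect and SID17386958 at its maximal inhibitory level for full effect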
* marks the source's active call; other numbers are inactive results; i = inactive; . = not tested or not shown. An excerpt weighted towards active compounds, which were near 3.8% of everything screened.

SMILES | Kir21 block | KCNK9 inh | KCNQ1 block | KCNK3 block | KCNQ1 act | hERG protect | KCNK9 block conf | Kir21 sel | HEK293 Tl ctr
CC1CC(C)CN(S(=O)(=O)c2ccc3c(c2)CC(C)N3C(=O)C2CCC2)C1 (stereo unspecified) | -0.39 | i | i | i | i | -8 | i | i | i
CCCC(C)NC(=O)C1CC(=O)N(CCc2ccc(F)cc2)C1 (stereo unspecified) | 2.7 | i | i | i | i | -7 | . | . | .
N#Cc1nnn(-c2cc(Cl)cc(Cl)c2)c1N | -1.9 | i | i | i | i | -6 | . | . | .
COc1ccc(-c2csc(NC(=O)CSc3nc(C)cs3)n2)cc1 | -0.96 | i | i | i | i | -8 | . | . | .
COC(=O)CN1C(c2ccc(Cl)cc2)=Nc2ccc(Cl)cc2C1c1ccccc1 (stereo unspecified) | -0.83 | -10* | i | i | i | -12 | 32%* | i | 42%*
COC(=O)C(C)N(C(=O)c1cccc2ccccc12)c1c(C)cccc1C (stereo unspecified) | -1.9 | -12* | i | i | i | -9 | 52%* | i | 32%*
Cc1ccc(CSCc2ccc(C(=O)NCCC(C)C)o2)cc1 | 0.18 | i | i | i | i | -6 | i | i | i
CC(C)c1ccccc1-n1c(SCc2cc(=O)oc3ccc4ccccc4c23)nnc1-c1cccnc1 | -1.7 | -11* | i | i | i | -17 | 50%* | i | i
COc1cc2c(cc1OC)CN(c1ccc(-c3ccccc3OC)nn1)CC2 | -0.05 | i | i | i | i | -11 | . | . | .
Cc1c(CCC(=O)O)c(=O)oc2cc3oc4c(c3cc12)CCCC4 | 0.93 | i | i | i | i | -7 | i | i | i
CCOC(=O)C1=C(c2ccccc2)NC(=O)NC1c1ccc(OC)cc1 (stereo unspecified) | 0.31 | i | i | i | i | 0 | . | . | .
CCOC(=O)c1c(NC(=O)Cn2nnc3ccccc32)sc2c1CCC(C)C2 (stereo unspecified) | -1.3 | i | i | i | i | -5 | . | . | .
CCCc1[nH]n(-c2ccc(F)cc2)c(=O)c1C=Nc1ccc(C)cc1 | 1.1 | i | i | i | i | -5 | . | . | .
O=C(CN1CCN(c2ccccc2)CC1)Nc1c(C(=O)C2CC2)oc2ccccc12 | 0.41 | -11* | i | i | i | -5 | 32%* | i | i
COc1ccc(N2Cc3cccc(C(=O)NC(C)CCc4ccco4)c3C2=O)cc1 (stereo unspecified) | 0.02 | -16* | i | -9.9* | i | -14 | 57%* | i | 34%*
Cc1ccc(C(=O)OCCN2CCN(c3ncc(C(F)(F)F)cc3Cl)CC2)cc1 | 0.62 | i | i | i | i | -13 | i | i | i
O=C(c1cccc(C(F)(F)F)c1)N1CCOC12CCN(c1ncc(C(F)(F)F)cc1Cl)CC2 | -2.5 | i | i | i | i | -10 | i | i | i
CSc1nc(-c2ccc(C)cc2)[nH]c1S(=O)(=O)c1ccccc1 | -1.6 | i | i | i | i | -5 | . | . | .
CC(C)N1CCC(=NNC(=O)c2ccc(Br)o2)CC1 | 1.5 | i | i | i | i | -6 | . | . | .
O=C(Nc1ccc(N2CCCC2)c(Cl)c1)c1ccc([N+](=O)[O-])o1 | . | . | . | i | . | . | . | . | .
CC(=O)N1CCN(C(=O)C2(NC(=O)Nc3ccccc3Cl)CCCCC2)CC1 | 1.6 | i | i | i | i | -3 | . | . | .
CCN(CC)C(=O)CSc1nc(-c2cccs2)cc(-c2cccs2)c1C#N | -0.26 | -9.8* | i | i | i | -21 | 62%* | i | 68%*
COc1ccc(NC(=O)N2CCN(c3cccc(C(F)(F)F)c3)CC2)cc1OC | -1.4 | i | i | i | i | -11 | . | . | .
